From ChEMBL document CHEMBL1671691 (Antimicrob Agents Chemother, 2010) come the findings set out here.

As a reminder, the EC50 is the concentration that produces a half-maximal response.

The subject of assay [1] is Influenza B virus. Kind of assay: Antiviral activity against oseltamivir-susceptible zanamivir-, adamantane-resistant Influenza B virus (B/Michigan/20/2005) harboring neuraminidase H274Y mutant infected in MDCK cells assessed as inhibition of viral replication after 3 days by microscopic analysis using crystal violet stain. In kind it is functional, cell-based.
Assay [2] deals with Influenza A virus. In words: Antiviral activity against 0.001 MOI adamantane-resistant zanamivir-,oseltamivir-susceptible Influenza A virus (A/pdm/California/04/2009(H1N1)) harboring M2 V28I, S31N mutant infected in MDCK cells assessed as determination of viral titer in cell culture at 1.6 uM after 24 hrs by immunofluorescence assay. It counts as functional, organism-based. As to conditions: A/California/04/2009(H1N1). The procedure, abridged: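 Focus inhibition assay: confluent MDCK monolayers infected at MOI ∼0.001–0.1. Adsorption 1 h at 4°C, washed twice, then DMEM with 2 μg/ml TPCK-trypsin and drug for 24 h at 37°C. Cells fixed in methanol/acetic acid at −20°C, immunostained with anti-NP monoclonals and FITC secondary, and foci counted. Supernatants also titrated by focus assay. Quadruplicate on two occasions.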

Assay [3] deals with Influenza A virus. Kind of assay: Antiviral activity against adamantane-, zanamivir-susceptible oseltamivir-resistant Influenza A virus (A/Florida/21/2008(H1N1)) harboring neuraminidase H274Y mutant infected in MDCK cells assessed as inhibition of viral replication after 3 days by microscopic analysis using crystal violet stain. It counts as functional, organism-based. The procedure, abridged: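 MDCK-ATCC confluent monolayers infected with pretitrated virus (15–45 plaques per well), 1 h adsorption at 37°C, 5% CO2, without drug. Inoculum removed, PBS wash, then 0.8% agarose overlay in MEM with drug and 3 μg/ml TPCK-trypsin. 3 days at 37°C, ethanol fixation, crystal violet stain, plaques counted. EC50 by curve fit, mean of three experiments in duplicate ± SD.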

The test system of assay [4] is Influenza A virus. Kind of assay: Antiviral activity against Influenza A virus (A/Washington/29/2009(H1N1)) harboring neuraminidase H275Y mutant infected in MDCK cells from ATCC assessed as inhibition of viral replication after 3 days by microscopic analysis using crystal violet stain. It counts as functional. In short, it runs like this: (§1)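 Confluent MDCK-ATCC monolayers infected with virus diluted to give 15–45 plaques/well. Adsorption 1 h at 37°C without drug, then washed. Overlaid with 0.8% agarose in MEM containing drug plus TPCK-trypsin: 3 μg/ml for seasonal viruses, 2 μg/ml for 2009 A(H1N1). Incubated 3 days at 37°C, 5% CO2. Ethanol-fixed, crystal violet-stained, plaques counted. EC50 by curve fit; duplicates on three occasions, mean ± SD.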

The test system of assay [5] is Influenza A virus. Kind of assay: Antiviral activity against adamantane-, zanamivir-susceptible oseltamivir-resistant Influenza A virus (A/Washington/10/2008(H1N1)) harboring M2 S31N mutant infected in MDCK cells assessed as inhibition of viral replication after 3 days by microscopic analysis using crystal violet stain. In kind it is functional, organism-based. In short, it runs like this:
as §1

Assay [6] relates to Influenza A virus. In words: Antiviral activity against adamantane-resistant zanamivir-,oseltamivir-susceptible Influenza A virus (A/pdm/Mexico/4604/2009(H1N1)) harboring M2 V28I, S31N mutant infected in MDCK cells assessed as determination of viral titer in cell culture at 128 uM after 24 hrs by immunofluorescence assay. It counts as functional, organism-based. The following applies: Influenza A virus (A/Mexico/4604/2009(H1N1)). The procedure, abridged:
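MDCK cells (ATCC or Mill Hill) infected with 2009 pandemic H1N1 at MOI ~0.01, 1 h adsorption at 4°C, washed. DMEM with 2 μg/ml TPCK-trypsin plus drug for 24 h at 37°C. Supernatants titrated on MDCK cells by focus formation: methanol/acetic acid fixation, anti-nucleoprotein MAbs, FITC secondary, foci counted. Titre as log10 FFU per 100 μl; detection limit <10 FFU; quadruplicate wells.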

Activity calls are given as the source filed them. The rule behind the calls is not given here.

Consider `NC(=O)c1nc(F)cnc1O` [FAVIPIRAVIR], for which the concentration for a half-maximal effect (EC50) in assay [1] came out at 5.03 µM; in assay [3] it was 1590 nM; in assay [5], 3.25 µM. Also, the result in assay [2] and in assay [6] was Active. The log10FFU in assay [4] worked out at 0.78.
